Assay results gathered from unrelated publications.
Read-out: metabolic stability
Species: human

COc1ccc([C@@H]2Sc3ccccc3N(CCN(C)C)C(=O)[C@@H]2OC(C)=O)cc1 — microsomal CLint (liver microsomes): 26 µL/min/mg
CCC(CC)COC(=O)[C@H](C)N[P@](=O)(OC[C@@H]1C[C@@H](O)[C@H](n2cnc3c(N)nc(F)nc32)O1)Oc1ccccc1 — microsomal CLint (liver microsomes; 1 µM): 1230 µL/min/mg
O=C(O)Cc1ccccc1Nc1c(Cl)cccc1Cl — hepatocyte CLint (hepatocytes; 0.5 µM; pH 7.4): 98.2 µL/min/10⁶ cells
NC(=O)N1c2ccccc2C=Cc2ccccc21 — microsomal CLint (liver microsomes; 1 µM): < 3 µL/min/mg
O=c1ccc2ccc(O)cc2o1 — scaled CLint (liver microsomes): 939 mL/min/kg
CC[N+]1(C)CCN(c2ccc(NC(=O)c3cccc(C)n3)cc2)CC1 — microsomal CLint (liver microsomes): < 3 µL/min/mg
O=C1CC[C@H](N2Cc3cc(N4CCN(CC5CCN(c6ccc([C@@H]7c8ccc(O)cc8CC[C@@H]7c7ccccc7)cc6)CC5)CC4)ccc3C2=O)C(=O)N1 — hepatocyte CLint (hepatocytes; 1 µM): 13 µL/min/10⁶ cells
CC(C)C[C@H](NC(=O)[C@@H]1COCCCCCC(=O)N2CC(F)(F)C[C@H]2C(=O)N1)C(=O)[C@@]1(C)CO1 — scaled CLint (liver microsomes; 2 µM; 1 h): 57.6 mL/min/kg
O=C(O)Cc1ccccc1Nc1c(Cl)cccc1Cl — scaled CLint (liver microsomes): 174 mL/min/kg
Cn1nc2c(=O)n(C3CC3)ncc2c1[C@](O)(c1cnc(C(F)(F)F)c(Cl)c1)C(F)(F)F — hepatocyte CLint (hepatocytes; 0.5 µM; pH 7.4): < 0.5 µL/min/10⁶ cells
CCC(CC)COC(=O)[C@H](C)N[P@@](=O)(OC[C@@H]1C[C@@H](O)[C@H](n2cnc3c(N)ncnc32)O1)Oc1ccccc1 — microsomal CLint (liver microsomes; 1 µM): 2610 µL/min/mg
CC(C)C[C@H](NC(=O)[C@@H]1COCCCCCC(=O)N2C[C@H](F)C[C@H]2C(=O)N1)C(=O)[C@@]1(C)CO1 — scaled CLint (liver microsomes; 2 µM; 1 h): 32.4 mL/min/kg
CCN(CCN)c1ccc(Nc2cc(NC3CC3)n3ncc(C#N)c3n2)cc1-n1cnnc1 — scaled CLint (liver microsomes): < 6.8 mL/min/kg
CCn1cnc2c([C@@](O)(CC)c3ccc(C(F)(F)F)nc3)n(C)nc2c1=O — microsomal CLint (liver microsomes; 0.5 µM; pH 7.4): < 3 µL/min/mg
CC(C)C[C@H](NC(=O)[C@H](CCc1ccccc1)NC(=O)CN1CCOCC1)C(=O)N[C@@H](Cc1ccccc1)C(=O)N[C@@H](CC(C)C)C(=O)[C@@]1(C)CO1 — scaled CLint (liver microsomes; 2 µM; 1 h): 931 mL/min/kg
Cn1nc2c(=O)n(C3CC3)ncc2c1[C@](N)(c1ccc(C(F)(F)F)c(Cl)c1)C1CC1 — hepatocyte CLint (hepatocytes; 0.5 µM; pH 7.4): < 0.5 µL/min/10⁶ cells
CCOc1ccc2ccc(=O)oc2c1 — hepatocyte CLint (hepatocytes; 1 µM): 60.6 µL/min/10⁶ cells
CC(C)C[C@H](NC(=O)[C@@H]1COCCCCCC(=O)N2CC[C@H]2C(=O)N1)C(=O)[C@@]1(C)CO1 — scaled CLint (liver microsomes; 2 µM; 1 h): 29 mL/min/kg
Cn1nc2c(=O)n(C3CC3)ccc2c1[C@](O)(c1cnc(C(F)(F)F)c(Cl)c1)C(F)(F)F — hepatocyte CLint (hepatocytes; 0.5 µM; pH 7.4): 0.5 µL/min/10⁶ cells
